MrgX1 ag = agonists of human MrgX1 receptor, primary screen, HEK293 cells, Fluo-4 calcium flux | Mas-related G-protein coupled receptor member X1 (Homo sapiens), Q96LB2 | Fluo-4 calcium fluorescence, agonist mode; stronger effect = higher value | B-score at 10 µM | 310,000 tested, 0.44% active | AID 588627, 2011;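 active means calcium response B-score plate-corrected fluorescence ratio at least 3 library SD, with starting fluorescence B-score inside 5 SD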
Target sequence (Q96LB2 whole entry, looked up): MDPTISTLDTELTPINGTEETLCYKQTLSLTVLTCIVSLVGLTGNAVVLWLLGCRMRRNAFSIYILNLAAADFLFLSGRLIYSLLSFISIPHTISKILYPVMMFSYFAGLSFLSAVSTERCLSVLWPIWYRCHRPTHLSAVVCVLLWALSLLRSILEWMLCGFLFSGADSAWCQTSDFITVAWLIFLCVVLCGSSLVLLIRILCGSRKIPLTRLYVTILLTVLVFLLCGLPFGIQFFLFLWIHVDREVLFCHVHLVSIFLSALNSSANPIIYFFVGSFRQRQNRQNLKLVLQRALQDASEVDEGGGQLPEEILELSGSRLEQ
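System – MrgX1-expressing HEK293 cells · Incubation – cells plated overnight, dye loaded 0.5 h 37 °C, 0.5 h room temperature · Technique – kinetic Fluo-4 NW fluorescence of intracellular calcium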
MrgX1 allo act = positive allosteric modulators of MrgX1, primary screen, HEK293 cells, Fluo-4 calcium flux; Mas-related G-protein coupled receptor member X1 (Homo sapiens), Q96LB2; FDSS; stronger effect = higher value; B-score at 10 µM; 310,000 tested, 0.63% active; AID 588675, 2011;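 active means plate-corrected calcium response at least 3 library SD above typical, normal starting fluorescence, not activating the receptor alone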;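 further: compound read alongside a low EC10 to EC30 dose of BAM8-22 agonist; peak minus trough fluorescence over baseline measured at the second addition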
RGS4 act = RGS4 potentiators or activators, primary screen, cell-based, HEK293 M3R inducible RGS4, calcium flux; carbachol calcium flux Fluo4; stronger effect = lower value; B-score at 10 µM; 310,000 tested, 0.92% active;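 active means B-score of the integrated calcium signal more than 4 SD below the library mean, with starting fluorescence not abnormally high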;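 further: negative B-score means reduced calcium response which marks RGS4 activation or potentiation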
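Assay system: Inducible-RGS4 HEK293 cells carrying M3 receptor | Schedule: Compound preincubation 20 min at room temperature before agonist | Signal: Kinetic calcium fluorescence imaging with Fluo4-AM dye, 2 µM | Read-out basis: B score from integrated fluorescence ratio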
MrgX1 antagonist = antagonists of human MrgX1 receptor, primary screen, HEK293 cells, Fluo-4 calcium flux. Mas-related G-protein coupled receptor member X1 (Homo sapiens), Q96LB2. 310,000 tested, 1.3% active. B-score at 10 µM. BAM8-22 antagonism; stronger effect = lower value;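 active means calcium-response B-score plate-corrected more than 3 library SD below zero, starting fluorescence within 5 deviations, no agonist response on first addition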;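 further: peak minus trough fluorescence over baseline after final BAM8-22 challenge near maximal dose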
RGS4 block = RGS4 inhibitors, primary screen, cell-based, HEK293 M3R inducible RGS4, calcium flux. Regulator of G-protein signaling 4 (Homo sapiens), P49798. Fluo-4 calcium flux; stronger effect = higher value; triggered by carbachol at its EC20. B-score at 10 µM. 310,000 tested, 0.45% active;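 active means B-score, a plate-corrected calcium signal, over three deviations above library mean, with baseline fluorescence within five deviations of library mean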;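 further: RGS4 expression induced by doxycycline in cells with stable M3 receptor; B-score is computed from the integrated fluorescence ratio over baseline after carbachol; higher B-score means a larger calcium signal and so more RGS4 inhibition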
Target sequence (P49798 whole entry, looked up): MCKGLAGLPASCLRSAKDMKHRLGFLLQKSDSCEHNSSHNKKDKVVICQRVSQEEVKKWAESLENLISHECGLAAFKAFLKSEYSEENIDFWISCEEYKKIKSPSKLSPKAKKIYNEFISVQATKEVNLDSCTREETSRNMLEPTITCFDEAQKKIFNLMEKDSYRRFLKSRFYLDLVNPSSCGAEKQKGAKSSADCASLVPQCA
Each line names hits and unclear results; the compound was inactive in the other large screens. Shown are actives, neighbours in structure and some others; about 3.5% of the full set was active somewhere.

Cc1nn(CCCC(=O)NCCc2ccccc2)c(C)c1[N+](=O)[O-]	MrgX1 allo act 7.21
N#C/C(=N/Nc1ccc(OC(F)(F)F)cc1)C(N)=S	none
O=C(O)CCC(=O)Nc1ccc(C(=O)OC2CCCCC2)cc1	none
Cc1ccc(C)c(S(=O)(=O)N2CCCOC2CNC(=O)C(=O)NCc2cccnc2)c1 (configuration not stated)	none
Cc1ccc(S(=O)(=O)N(C)C)cc1NC(=O)CSc1nncs1	none
Cc1cc(N=Nc2c(O)c3ccccc3[nH]c2=O)ccc1N=Nc1ccc(C(=O)N(C)C)cc1	RGS4 act -7.82 (no result: MrgX1 ag, MrgX1 allo act, MrgX1 antagonist)
CCCCCCN1N=C(C)C(C(=O)c2ccc(Cl)cc2)C1=O (configuration not stated)	MrgX1 ag 66
CCCS(=O)(=O)c1nnnn1-c1cccc(OC)c1	MrgX1 ag 50
Cc1nn(CCCC(=O)NCc2ccc(F)cc2)c(=O)c2nccn12	MrgX1 antagonist -5.5
CCOc1ccc(-n2nc3c(=O)n(CCN4CCCCC4)nc(C)c3c2C)cc1	RGS4 act -8.5
COCc1ccc(CN2CCCC(CO)(Cc3ccccc3)C2)o1 (configuration not stated)	none
CC12CCC(C(=O)N(CSC(=S)N/N=C\c3ccccc3O)C1=O)C2(C)C (configuration not stated)	MrgX1 allo act 9.3
CN(C)c1ccc(/C=C2\SC(=S)N(Nc3ncc(C(F)(F)F)cc3Cl)C2=O)cc1	MrgX1 allo act 13.2
CCN(CC)CCNC(=O)CSc1c2c(nc3cc(Cl)ccc13)CCCC2	RGS4 act -7.32
Cc1ccc(CNS(=O)(=O)c2c(C)[nH]c(C)c2C(=O)N2CCCCC2)o1	none
CC(O)(C#CCN1CCOCC1)c1ccccc1 (configuration not stated)	none (no result: MrgX1 ag, MrgX1 allo act, MrgX1 antagonist)
CCOC(=O)C(=Cc1ccc(F)cc1)C(=O)OCC	MrgX1 allo act 7.5
N#Cc1c(C(F)(F)F)cc(-c2ccco2)nc1SCc1ccncc1	MrgX1 antagonist -5.1
Cc1cc(/C=C\c2ccc3cc(N(C)C)ccc3[n+]2C)c(C)n1-c1ccccc1	MrgX1 antagonist -9.69 (no result: RGS4 act, RGS4 block)
COc1ccc(-c2noc(N3CCC(C(=O)NCCCN4CCCC(C)C4)CC3)n2)cc1 (configuration not stated)	none
CC1=CC(=O)C=C(C)C1=NOc1ccc([N+](=O)[O-])cc1	MrgX1 ag 33
COc1ccccc1OCCOCCOc1ccc(C)cc1[N+](=O)[O-]	MrgX1 antagonist -7
CCNc1nc(NCC)nc(SCCOC(=O)Nc2ccccc2)n1	MrgX1 allo act 7.7
O=C(CCc1nnc(C2CCCCC2)o1)N1CCN(Cc2ccccc2)CC1	none
O=C(CCSc1ccccc1)N1CCCC1	none
Cc1ccc(C(=O)Nc2ccc(S(=O)(=O)Nc3ncccn3)cc2)cc1[N+](=O)[O-]	none
CC[N+]1=C(C)C(C)(C)c2cc(C)ccc21	MrgX1 antagonist -4.8
CCOC(=O)c1c(NC(=O)CC2SC(N)=NC2=O)sc2c1CCC(C)C2 (configuration not stated)	none
COC(=O)[C@H](Cc1ccccc1)NC(=O)c1ccc2ccccc2n1	none
CCOC(=O)c1cc(-c2ccccc2C)n(CC2CC(c3cccc([N+](=O)[O-])c3)=NO2)n1 (configuration not stated)	none (no result: RGS4 act, RGS4 block)
CCN(C(=O)COC(=O)/C=C/c1c(C)nn(Cc2ccc(C)cc2)c1C)C1CCS(=O)(=O)C1 (configuration not stated)	none
O=C(CCl)Nc1cccc(Oc2cnccn2)c1	none
COc1cc(-c2nc(C(=O)NCC3CCCO3)cc3c2[nH]c2ccccc23)cc(OC)c1OC (configuration not stated)	none
Cc1nn(-c2ccccc2)c(C)c1-c1cc(C(=O)N/N=C/c2ccc(O)cc2)[nH]n1	RGS4 act -7.1
CS(=O)(=O)Nc1cccc(C2=NN(S(C)(=O)=O)C(c3ccc4c(c3)OCO4)C2)c1 (configuration not stated)	MrgX1 antagonist -7.6
COc1ccccc1NS(=O)(=O)c1ccc(C)c(C(=O)NCCCN2CCCC2=O)c1	MrgX1 antagonist -9.1
CC(=O)Nc1cccc(C(=O)/C=C/c2ccc[nH]2)c1	none
CCC(=O)c1ccc(OCC(O)CN(CCc2ccccc2)Cc2ccccc2)cc1 (configuration not stated)	RGS4 act -8.35
Clc1ccccc1CN1CCN(/N=C/C=C/c2ccco2)CC1	none
COc1ccccc1C(=O)NC(=O)Nc1nc(-c2ccccc2)cc(C(F)(F)F)n1	none
OCCNc1c2ccccc2nc2c(F)c(F)c(F)c(F)c12	MrgX1 antagonist -8
C(C#CCCCCCCCCC[n+]1ccccc1)#CCCCCCCCCC[n+]1ccccc1	RGS4 act -12.2
Cc1nc2c3ccccc3n(Cc3ccccc3F)c2s1	none
O=C(Cn1cnc([N+](=O)[O-])c1)NCc1ccc(F)cc1	none
CC(=O)N1c2c(cc(Br)cc2S(=O)(=O)N2CCN(c3ccccc3F)CC2)CC1C (configuration not stated)	MrgX1 antagonist -7.75
Cc1ccc(S(=O)(=O)N2[C@@H](c3ccccc3F)C(C(=O)O)=CC[C@H]2c2cccc(C)c2)cc1	MrgX1 allo act 11 (no result: RGS4 act, RGS4 block)
CCOC(=O)N1CCN(S(=O)(=O)c2ccc(C(=O)N(CCCN(C)C)c3nc4c(F)cc(F)cc4s3)cc2)CC1	MrgX1 antagonist -7.9
COC(=O)c1cc2ccsc2n1Cc1nc(-c2ccc(Cl)cc2)oc1C	none

Bioassay records from PubChem.
